# In ChEMBL document CHEMBL4043279 (Bioorg Med Chem Lett, 2017):
# Calls of active or inactive are those of the source. No cut-off for these calls is given here.
# Key:
# [1] = system: PC-3; test: Antiproliferative activity against human PC3 cells treated for 24 hrs measured after 72 hrs by MTT assay; format: functional, cell-based
# [2] = system: HepG2; test: Antiproliferative activity against human HepG2 cells treated for 24 hrs measured after 72 hrs by MTT assay; format: functional, cell-based
# [3] = system: THP-1; test: Antiproliferative activity against human THP1 cells treated for 24 hrs measured after 72 hrs by MTT assay; format: functional, cell-based
# [4] = system: HL-60; test: Antiproliferative activity against human HL60 cells treated for 24 hrs measured after 72 hrs by MTT assay; format: functional, cell-based
# [5] = system: PBMC; test: Antiproliferative activity against human PBMC treated for 24 hrs measured after 72 hrs by MTT assay; format: cell-based
# [6] = system: HL-60; test: Cell cycle arrest in human HL60 cells assessed as accumulation at G1-phase at 0.25 uM after 48 hrs by propidium iodide staining based flow cytometry (reference value: 63.21%); format: functional
# [7] = system: HL-60; test: Cell cycle arrest in human HL60 cells assessed as accumulation at S-phase at 0.25 uM after 48 hrs by propidium iodide staining based flow cytometry (reference value: 25.19%); format: functional
# [8] = system: HL-60; test: Cell cycle arrest in human HL60 cells assessed as accumulation at G2-phase at 0.25 uM after 48 hrs by propidium iodide staining based flow cytometry (reference value: 11.61%); format: functional
# [9] = system: HL-60; test: Cell cycle arrest in human HL60 cells assessed as accumulation at G1-phase at 0.5 uM after 48 hrs by propidium iodide staining based flow cytometry (reference value: 63.21%); format: functional
# [10] = system: HL-60; test: Cell cycle arrest in human HL60 cells assessed as accumulation at S-phase at 0.5 uM after 48 hrs by propidium iodide staining based flow cytometry (reference value: 25.19%); format: functional
# [11] = system: HL-60; test: Cell cycle arrest in human HL60 cells assessed as accumulation at G2-phase at 0.5 uM after 48 hrs by propidium iodide staining based flow cytometry (reference value: 11.61%); format: functional
# [12] = system: HL-60; test: Cell cycle arrest in human HL60 cells assessed as accumulation at G1-phase at 1 uM after 48 hrs by propidium iodide staining based flow cytometry (reference value: 63.21%); format: functional
# [13] = system: HL-60; test: Cell cycle arrest in human HL60 cells assessed as accumulation at S-phase at 1 uM after 48 hrs by propidium iodide staining based flow cytometry (reference value: 25.19%); format: functional
# [14] = system: HL-60; test: Cell cycle arrest in human HL60 cells assessed as accumulation at G2-phase at 1 uM after 48 hrs by propidium iodide staining based flow cytometry (reference value: 11.61%); format: functional
# [15] = system: HL-60; test: Induction of apoptosis in human HL60 cells assessed as chromatin condensation at 0.25 to 1 uM after 48 hrs […]; format: functional, cell-based
# [16] = system: HL-60; test: Induction of apoptosis in human HL60 cells assessed as nuclear fragmentation at 0.25 to 1 uM after 48 hrs by […]; format: functional, cell-based
# [17] = system: HL-60; test: Induction of apoptosis in human HL60 cells after 48 hrs by Annexin V-FITC/propidium iodide staining based flow cytometry; format: functional, cell-based
# In short: (§1)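 HL-60 cells were treated for 48 h with vehicle alone or with 0.25, 0.5 or 1.0 μM. Cells were then stained with FITC-Annexin V and PI and analysed by two-parameter flow cytometry. Quadrants were scored as viable (LL), early apoptotic (LR), late apoptotic/necrotic (UR) and necrotic (UL). Total apoptosis was taken as early plus late.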
# [18] = system: HL-60; test: Induction of apoptosis in human HL60 cells assessed as live cells at 0.25 uM after 48 hrs by Annexin V-FITC/propidium iodide staining based flow cytometry (reference value: 95.75%); format: functional; in short: as §1
# [19] = system: HL-60; test: Induction of apoptosis in human HL60 cells assessed as early apoptotic cells at 0.25 uM after 48 hrs by Annexin V-FITC/propidium iodide staining based flow cytometry (reference value: 2.66%); format: functional; in short: as §1
# [20] = system: HL-60; test: Induction of apoptosis in human HL60 cells assessed as late apoptotic cells at 0.25 uM after 48 hrs by Annexin V-FITC/propidium iodide staining based flow cytometry (reference value: 1.56%); format: functional; in short: as §1
# [21] = system: HL-60; test: Induction of apoptosis in human HL60 cells assessed as necrotic cells at 0.25 uM after 48 hrs by Annexin V-FITC/propidium iodide staining based flow cytometry (reference value: 0.03%); format: functional; in short: as §1
# [22] = system: HL-60; test: Induction of apoptosis in human HL60 cells assessed as live cells at 0.5 uM after 48 hrs by Annexin V-FITC/propidium iodide staining based flow cytometry (reference value: 95.75%); format: functional; in short: as §1
# [23] = system: HL-60; test: Induction of apoptosis in human HL60 cells assessed as early apoptotic cells at 0.5 uM after 48 hrs by Annexin V-FITC/propidium iodide staining based flow cytometry (reference value: 2.66%); format: functional; in short: as §1
# [24] = system: HL-60; test: Induction of apoptosis in human HL60 cells assessed as late apoptotic cells at 0.5 uM after 48 hrs by Annexin V-FITC/propidium iodide staining based flow cytometry (reference value: 1.56%); format: functional; in short: as §1
# [25] = system: HL-60; test: Induction of apoptosis in human HL60 cells assessed as necrotic cells at 0.5 uM after 48 hrs by Annexin V-FITC/propidium iodide staining based flow cytometry (reference value: 0.03%); format: functional; in short: as §1
# [26] = system: HL-60; test: Induction of apoptosis in human HL60 cells assessed as live cells at 1 uM after 48 hrs by Annexin V-FITC/propidium iodide staining based flow cytometry (reference value: 95.75%); format: functional; in short: as §1
# [27] = system: HL-60; test: Induction of apoptosis in human HL60 cells assessed as early apoptotic cells at 1 uM after 48 hrs by Annexin V-FITC/propidium iodide staining based flow cytometry (reference value: 2.66%); format: functional; in short: as §1
# [28] = system: HL-60; test: Induction of apoptosis in human HL60 cells assessed as late apoptotic cells at 1 uM after 48 hrs by Annexin V-FITC/propidium iodide staining based flow cytometry (reference value: 1.56%); format: functional; in short: as §1
# [29] = system: HL-60; test: Induction of apoptosis in human HL60 cells assessed as necrotic cells at 1 uM after 48 hrs by Annexin V-FITC/propidium iodide staining based flow cytometry (reference value: 0.03%); format: functional; in short: as §1
# [30] = system: HL-60; test: Induction of mitochondrial membrane potential loss in human HL60 cells assessed as cells with intact mitochondrial membrane at 0.25 uM after 48 hrs by JC-1 staining based flow cytometry (reference value: 92.17%); format: functional
# [31] = system: HL-60; test: Induction of mitochondrial membrane potential loss in human HL60 cells assessed as cells with collapsed mitochondrial membrane potential at 0.25 uM after 48 hrs by JC-1 staining based flow cytometry (reference value: 7.81%); format: functional
# [32] = system: HL-60; test: Induction of mitochondrial membrane potential loss in human HL60 cells assessed as cells with intact mitochondrial membrane at 0.5 uM after 48 hrs by JC-1 staining based flow cytometry (reference value: 92.17%); format: functional
# [33] = system: HL-60; test: Induction of mitochondrial membrane potential loss in human HL60 cells assessed as cells with collapsed mitochondrial membrane potential at 0.5 uM after 48 hrs by JC-1 staining based flow cytometry (reference value: 7.81%); format: functional
# [34] = system: HL-60; test: Induction of mitochondrial membrane potential loss in human HL60 cells assessed as cells with intact mitochondrial membrane at 1 uM after 48 hrs by JC-1 staining based flow cytometry (reference value: 92.17%); format: functional
# [35] = system: HL-60; test: Induction of mitochondrial membrane potential loss in human HL60 cells assessed as cells with collapsed mitochondrial membrane potential at 1 uM after 48 hrs by JC-1 staining based flow cytometry (reference value: 7.81%); format: functional
# [36] = system: HL-60; test: Induction of mitochondrial membrane potential loss in human HL60 cells assessed as cells with collapsed mitochondrial membrane potential after 48 hrs by JC-1 staining based flow cytometry; format: functional, cell-based
structure (smiles),measurement,setting,value
CN1c2ccccc2C(=O)N2CCc3c([nH]c4ccccc34)C21 (stereo unspecified),IC50,[1],14 µM
same,IC50,[2],9.32 µM
same,IC50,[3],3.37 µM
same,IC50,[4],1.39 µM
same,IC50,[5],22.9 µM
CN1c2ccccc2C(=O)N2CCc3c(n(CCCCCCO)c4ccccc34)C21 (stereo unspecified),IC50,[1],21.5 µM
same,IC50,[2],> 100 µM
same,IC50,[3],6.97 µM
same,IC50,[4],8.53 µM
same,IC50,[5],> 200 µM
CN1c2ccccc2C(=O)N2CCc3c(n(CCCOCCCOC(=O)c4ccc(N(CCCl)CCCl)cc4)c4ccccc34)C21 (stereo unspecified),IC50,[1],> 100 µM
same,IC50,[2],> 100 µM
same,IC50,[3],9.29 µM
same,IC50,[4],22.3 µM
same,IC50,[5],> 200 µM
COC(=O)[C@H](Cc1ccc(N(CCCl)CCCl)cc1)NC(=O)CCC(=O)O,IC50,[1],> 100 µM
same,IC50,[2],13.8 µM
same,IC50,[3],3.84 µM
same,IC50,[4],5.34 µM
same,IC50,[5],> 200 µM
COC(=O)[C@H](Cc1ccc(N(CCCl)CCCl)cc1)NC(=O)CCC(=O)OCCn1c2c(c3ccccc31)CCN1C(=O)c3ccccc3N(C)C21 (stereo partly specified),IC50,[1],> 100 µM
same,IC50,[2],> 100 µM
same,IC50,[3],9.37 µM
same,IC50,[4],3.11 µM
same,IC50,[5],> 200 µM
COC(=O)[C@H](Cc1ccc(N(CCCl)CCCl)cc1)NC(=O)CCC(=O)OCCCn1c2c(c3ccccc31)CCN1C(=O)c3ccccc3N(C)C21 (stereo partly specified),IC50,[1],> 100 µM
same,IC50,[2],> 100 µM
same,IC50,[3],2.37 µM
same,IC50,[4],1.12 µM
same,IC50,[5],> 200 µM
CN1c2ccccc2C(=O)N2CCc3c(n(CCOC(=O)c4ccc(N(CCCl)CCCl)cc4)c4ccccc34)C21 (stereo unspecified),IC50,[1],> 100 µM
same,IC50,[2],> 100 µM
same,IC50,[3],33.6 µM
same,IC50,[4],27.2 µM
same,IC50,[5],> 200 µM
COC(=O)[C@H](Cc1ccc(N(CCCl)CCCl)cc1)NC(=O)CCC(=O)OCCCOCCCn1c2c(c3ccccc31)CCN1C(=O)c3ccccc3N(C)C21 (stereo partly specified),IC50,[1],> 100 µM
same,IC50,[2],17 µM
same,IC50,[3],4.05 µM
same,IC50,[4],0.5 µM
same,IC50,[5],> 200 µM
same,Activity,[6],62.39%
same,Activity,[7],24.42%
same,Activity,[8],13.19%
same,Activity,[9],58.52%
same,Activity,[10],26.28%
same,Activity,[11],15.19%
same,Activity,[12],45.83%
same,Activity,[13],28.18%
same,Activity,[14],25.99%
same,Activity,[15],Active
same,Activity,[16],Active
same,Activity,[17],Dose-dependent effect
same,Activity,[18],83.31%
same,Activity,[19],10.41%
same,Activity,[20],5.69%
same,Activity,[21],0.58%
same,Activity,[22],53.71%
same,Activity,[23],40.31%
same,Activity,[24],5.27%
same,Activity,[25],0.72%
same,Activity,[26],34.97%
same,Activity,[27],57.54%
same,Activity,[28],6.7%
same,Activity,[29],0.79%
same,Activity,[30],85.67%
same,Activity,[31],14.13%
same,Activity,[32],71.49%
same,Activity,[33],28.51%
same,Activity,[34],37.22%
same,Activity,[35],62.78%
same,Activity,[36],Dose-dependent effect
CN1c2ccccc2C(=O)N2CCc3c(n(CCOC(=O)CCCc4ccc(N(CCCl)CCCl)cc4)c4ccccc34)C21 (stereo unspecified),IC50,[1],45.7 µM
same,IC50,[2],> 100 µM
same,IC50,[3],4.82 µM
same,IC50,[4],11.3 µM
same,IC50,[5],> 200 µM
CN1c2ccccc2C(=O)N2CCc3c(n(CCCOC(=O)c4ccc(N(CCCl)CCCl)cc4)c4ccccc34)C21 (stereo unspecified),IC50,[1],> 100 µM
same,IC50,[2],> 100 µM
same,IC50,[3],6.6 µM
same,IC50,[4],30.9 µM
same,IC50,[5],> 200 µM
